In brackets after ≈: the same amount, converted by molar mass.
How the values were obtained:
Escherichia coli [1] = experiment: Antibacterial activity against Escherichia coli 12140 infected in sc dosed mouse administered at 1 to 5 hrs measured for 3 days; format: functional; conditions: Escherichia coli, 12140, sc; read-out: PD50
Outline: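 Mice infected intraperitoneally with about 2×10^3 organisms per mouse of E. coli 12140 culture diluted in 5% hog gastric mucin, giving uniformly lethal infection. Fourfold dilutions given subcutaneously in equally divided portions at 1 and 5 h postinfection, five groups per compound. Survivors observed 3 days. PD50 is total dose (mg/kg) protecting 50%, calculated by Litchfield–Wilcoxon method.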

Pseudomonas aeruginosa = experiment: Antibacterial activity against Pseudomonas aeruginosa HH 63 assessed as growth inhibition by two-fold agar dilution method; format: functional
Outline: (§1)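 MIC (μg/mL) by twofold agar dilution on Trypticase soy agar buffered to pH 6.0.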

Staphylococcus aureus = experiment: Antibacterial activity against penicillin G resistant Staphylococcus aureus HH 127 assessed as growth inhibition by two-fold agar dilution method; format: functional
Outline: (§2)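 Twofold agar dilution on Trypticase soy agar buffered to pH 6.0. MIC reported in μg/mL.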

Morganella morganii = experiment: Antibacterial activity against indole positive Proteus morganii 179 assessed as growth inhibition by two-fold agar dilution method; format: functional; outline: as §1
Klebsiella pneumoniae = experiment: Antibacterial activity against Klebsiella pneumoniae 4200 assessed as growth inhibition by two-fold agar dilution method; format: functional; outline: as §1
Salmonella paratyphi = experiment: Antibacterial activity against Salmonella paratyphi ATCC 12176 assessed as growth inhibition by two-fold agar dilution method; format: functional, Salmonella enterica subsp. enterica serovar Paratyphi A; conditions: Salmonella enterica; outline: as §2
Escherichia coli [2] = experiment: Antibacterial activity against Escherichia coli 12140 assessed as growth inhibition by two-fold agar dilution method; format: functional; outline: as §1
Klebsiella aerogenes = experiment: Antibacterial activity against Enterobacter aerogenes ATCC 13048 assessed as growth inhibition by two-fold agar dilution method; format: functional; outline: as §1

Compound: CC(=O)OCC1=C(C(=O)[O-])N2C(=O)[C@@H](NC(=O)C(NC(=O)[C@@H]3O[C@@H]3C(=O)[O-])c3ccccc3)[C@H]2SC1.[Na+].[Na+] (single isomer, unassigned; diastereomer 2)
- ED50 (Escherichia coli [1]): 72 mg/kg
- MIC (Pseudomonas aeruginosa): > 200 µg/mL
- MIC (Staphylococcus aureus): 12.5 µg/mL
- MIC (Morganella morganii): 200 µg/mL
- MIC (Klebsiella pneumoniae): 6.3 µg/mL
- MIC (Salmonella paratyphi): 6.3 µg/mL
- MIC (Escherichia coli [2]): 12.5 µg/mL
- MIC (Klebsiella aerogenes): 25 µg/mL

Compound: Cn1nnnc1SCC1=C(C(=O)[O-])N2C(=O)[C@@H](NC(=O)[C@H](NC(=O)[C@H]3O[C@@H]3C(=O)[O-])c3ccccc3)[C@H]2SC1.[Na+].[Na+] (mixture of isomers)
- ED50 (Escherichia coli [1]): 150 mg/kg
- MIC (Pseudomonas aeruginosa): > 200 µg/mL
- MIC (Staphylococcus aureus): 1.6 µg/mL
- MIC (Morganella morganii): 25 µg/mL
- MIC (Klebsiella pneumoniae): 12.5 µg/mL
- MIC (Salmonella paratyphi): 12.5 µg/mL
- MIC (Escherichia coli [2]): 25 µg/mL
- MIC (Klebsiella aerogenes): 25 µg/mL

Compound: CC(=O)OCC1=C(C(=O)O)N2C(=O)[C@@H](NC(=O)C(NC(=O)CSCC(=O)O)c3ccccc3)[C@H]2SC1 (some centres not stated)
- ED50 (Escherichia coli [1]): 64 mg/kg
- MIC (Pseudomonas aeruginosa): > 200 µg/mL
- MIC (Staphylococcus aureus): 3.1 µg/mL (≈ 5.77 µM)
- MIC (Morganella morganii): 12.5 µg/mL (≈ 23.3 µM)
- MIC (Klebsiella pneumoniae): 6.3 µg/mL (≈ 11.7 µM)
- MIC (Salmonella paratyphi): 6.3 µg/mL (≈ 11.7 µM)
- MIC (Escherichia coli [2]): 12.5 µg/mL (≈ 23.3 µM)
- MIC (Klebsiella aerogenes): 25 µg/mL (≈ 46.5 µM)

Compound: CC(=O)OCC1=C(C(=O)[O-])N2C(=O)[C@@H](NC(=O)C(NC(=O)C3CCC(C(=O)[O-])O3)c3ccccc3)[C@H]2SC1.[Na+].[Na+] (some centres not stated)
- ED50 (Escherichia coli [1]): 140 mg/kg
- MIC (Pseudomonas aeruginosa): 200 µg/mL
- MIC (Staphylococcus aureus): 6.3 µg/mL
- MIC (Morganella morganii): 50 µg/mL
- MIC (Klebsiella pneumoniae): 6.3 µg/mL
- MIC (Salmonella paratyphi): 12.5 µg/mL
- MIC (Escherichia coli [2]): 12.5 µg/mL
- MIC (Klebsiella aerogenes): 25 µg/mL

Compound: CC(=O)OCC1=C(C(=O)[O-])N2C(=O)[C@@H](NC(=O)C(NC(=O)[C@H]3C[C@H]3C(=O)[O-])c3ccccc3)[C@H]2SC1.[Na+].[Na+] (mixture of isomers)
- ED50 (Escherichia coli [1]): 25 mg/kg
- MIC (Pseudomonas aeruginosa): > 200 µg/mL
- MIC (Staphylococcus aureus): 6.3 µg/mL
- MIC (Morganella morganii): 12.5 µg/mL
- MIC (Klebsiella pneumoniae): 3.1 µg/mL
- MIC (Salmonella paratyphi): 6.3 µg/mL
- MIC (Escherichia coli [2]): 12.5 µg/mL
- MIC (Klebsiella aerogenes): 12.5 µg/mL

Compound: CC(=O)OCC1=C(C(=O)[O-])N2C(=O)[C@@H](NC(=O)C(NC(=O)C3OC3C(=O)[O-])c3ccccc3)[C@H]2SC1.[Na+].[Na+] (single isomer, unassigned; diastereomer 1)
- ED50 (Escherichia coli [1]): 12.5 mg/kg
- MIC (Pseudomonas aeruginosa): 100 µg/mL
- MIC (Staphylococcus aureus): 6.3 µg/mL
- MIC (Morganella morganii): 3.1 µg/mL
- MIC (Klebsiella pneumoniae): 0.8 µg/mL
- MIC (Salmonella paratyphi): 1.6 µg/mL
- MIC (Escherichia coli [2]): 1.6 µg/mL
- MIC (Klebsiella aerogenes): 3.1 µg/mL

Compound: CC(=O)OCC1=C(C(=O)[O-])N2C(=O)[C@@H](NC(=O)C(NC(=O)COCC(=O)[O-])c3ccccc3)[C@H]2SC1.[Na+].[Na+] (some centres not stated)
- ED50 (Escherichia coli [1]): 21.5 mg/kg
- MIC (Pseudomonas aeruginosa): > 200 µg/mL
- MIC (Staphylococcus aureus): 3.1 µg/mL
- MIC (Morganella morganii): 12.5 µg/mL
- MIC (Klebsiella pneumoniae): 3.1 µg/mL
- MIC (Salmonella paratyphi): 12.5 µg/mL
- MIC (Escherichia coli [2]): 6.3 µg/mL
- MIC (Klebsiella aerogenes): 12.5 µg/mL

Compound: CC(=O)OCC1=C(C(=O)O)N2C(=O)[C@@H](NC(=O)[C@H](N)c3ccccc3)[C@H]2SC1 [CEPHALOGLYCIN]
- MIC (Pseudomonas aeruginosa): > 200 µg/mL
- MIC (Staphylococcus aureus): 3.1 µg/mL (≈ 7.65 µM)
- MIC (Morganella morganii): > 200 µg/mL
- MIC (Klebsiella pneumoniae): 3.1 µg/mL (≈ 7.65 µM)
- MIC (Salmonella paratyphi): 3.1 µg/mL (≈ 7.65 µM)
- MIC (Escherichia coli [2]): 3.1 µg/mL (≈ 7.65 µM)
- MIC (Klebsiella aerogenes): 50 µg/mL (≈ 123 µM)

Compound: Cn1nnnc1SCC1=C(C(=O)O)N2C(=O)[C@@H](NC(=O)C(N)c3ccccc3)[C@H]2SC1 (some centres not stated)
- ED50 (Escherichia coli [1]): 1.4 mg/kg
- MIC (Pseudomonas aeruginosa): > 200 µg/mL
- MIC (Staphylococcus aureus): 3.1 µg/mL (≈ 6.72 µM)
- MIC (Morganella morganii): 6.3 µg/mL (≈ 13.7 µM)
- MIC (Klebsiella pneumoniae): 1.6 µg/mL (≈ 3.47 µM)
- MIC (Salmonella paratyphi): 1.6 µg/mL (≈ 3.47 µM)
- MIC (Escherichia coli [2]): 3.1 µg/mL (≈ 6.72 µM)
- MIC (Klebsiella aerogenes): 1.6 µg/mL (≈ 3.47 µM)

Compound: CC(=O)OCC1=C(C(=O)O)N2C(=O)[C@@H](NC(=O)Cc3cccs3)[C@H]2SC1 [CEPHALOTHIN]
- ED50 (Escherichia coli [1]): 50 mg/kg
- MIC (Pseudomonas aeruginosa): > 200 µg/mL
- MIC (Staphylococcus aureus): 0.2 µg/mL (≈ 0.504 µM)
- MIC (Morganella morganii): > 200 µg/mL
- MIC (Klebsiella pneumoniae): 1.6 µg/mL (≈ 4.04 µM)
- MIC (Salmonella paratyphi): 0.8 µg/mL (≈ 2.02 µM)
- MIC (Escherichia coli [2]): 3.1 µg/mL (≈ 7.82 µM)
- MIC (Klebsiella aerogenes): 12.5 µg/mL (≈ 31.5 µM)

Compound: CC(=O)OCC1=C(C(=O)[O-])N2C(=O)[C@@H](NC(=O)C(NC(=O)C3CO3)c3ccccc3)[C@H]2SC1.[Na+] (mixture of isomers)
- ED50 (Escherichia coli [1]): 100 mg/kg
- MIC (Pseudomonas aeruginosa): > 200 µg/mL
- MIC (Staphylococcus aureus): 1.6 µg/mL
- MIC (Morganella morganii): 25 µg/mL
- MIC (Klebsiella pneumoniae): 12.5 µg/mL
- MIC (Salmonella paratyphi): 12.5 µg/mL
- MIC (Escherichia coli [2]): 25 µg/mL
- MIC (Klebsiella aerogenes): 25 µg/mL

— ChEMBL document CHEMBL3271935, “Synthesis and biological activity of some broad-spectrum N-acylphenyglycine cephalosporins” (1977)
